# ANO1 activ = mouse TMEM16A channel activation, primary screen; AID 623877; HEK293 TMEM16A/YFP-H148Q/I152L, iodide quench fluorescence; active compounds read low; Q8BHY3; B-score at 10 µM; actives 0.3% (n = 340,000);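 active means fluorescence-ratio B-score plate-corrected deviation score at least 3 library SD below zero, with starting fluorescence score within 5 deviations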;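 further: channel opened by trigger with iodide after compound preincubation; score built on the fluorescence ratio of max minus min over baseline; more negative score means more quench and so TMEM16A activation or potentiation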
# Target sequence (Q8BHY3 whole entry, looked up): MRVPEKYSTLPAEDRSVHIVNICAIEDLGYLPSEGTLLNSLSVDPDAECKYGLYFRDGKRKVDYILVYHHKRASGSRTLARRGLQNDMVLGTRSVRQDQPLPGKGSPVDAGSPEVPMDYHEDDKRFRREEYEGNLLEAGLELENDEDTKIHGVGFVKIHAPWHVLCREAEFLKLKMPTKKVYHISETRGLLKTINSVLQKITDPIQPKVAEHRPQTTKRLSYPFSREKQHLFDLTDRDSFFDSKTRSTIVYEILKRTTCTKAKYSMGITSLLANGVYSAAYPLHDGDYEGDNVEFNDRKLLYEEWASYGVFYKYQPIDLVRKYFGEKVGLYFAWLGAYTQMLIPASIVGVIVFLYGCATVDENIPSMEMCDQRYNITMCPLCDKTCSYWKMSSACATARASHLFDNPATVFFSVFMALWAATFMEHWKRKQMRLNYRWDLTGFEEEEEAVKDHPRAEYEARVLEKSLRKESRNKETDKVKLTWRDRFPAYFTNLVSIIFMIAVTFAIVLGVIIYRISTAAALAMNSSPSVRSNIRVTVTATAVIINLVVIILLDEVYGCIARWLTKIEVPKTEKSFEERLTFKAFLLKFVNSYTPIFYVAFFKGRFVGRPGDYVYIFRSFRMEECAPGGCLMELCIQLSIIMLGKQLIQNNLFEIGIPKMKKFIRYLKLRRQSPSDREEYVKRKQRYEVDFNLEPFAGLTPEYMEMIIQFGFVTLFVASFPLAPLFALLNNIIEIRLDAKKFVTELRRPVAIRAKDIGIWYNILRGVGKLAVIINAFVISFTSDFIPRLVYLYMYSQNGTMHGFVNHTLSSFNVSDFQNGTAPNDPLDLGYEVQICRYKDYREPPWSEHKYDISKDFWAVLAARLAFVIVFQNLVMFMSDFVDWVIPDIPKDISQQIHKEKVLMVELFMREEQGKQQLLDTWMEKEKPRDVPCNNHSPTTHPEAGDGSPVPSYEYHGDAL
# CHOP inh = inhibitors of CHOP induction in ER stress response | inhibition, % at 10 µM | CHO-K1 CHOP-promoter luciferase, tunicamycin-induced, 15-18 h | actives 3.8% (n = 220,000);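 active means compounds that reduced the stress-induced luciferase reporter signal by more than about 70% of percent inhibition, limit read from the data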;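 further: 0% = tunicamycin plus vehicle and 100% = wells without tunicamycin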
# XBP1 UPR activ = adaptive UPR (XBP1) activation. CHO-XBP1 luciferase reporter, IRE1-XBP1 UPR activation, luminescence; percent of tunicamycin response, DMSO as zero. activation, % at 20 µM. actives 0.33% (n = 330,000). AID 463104;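 active means versus positive control, 20 µM dose yields 30% or more activation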;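 further: 100% = tunicamycin at 10 µg/mL and 0% = DMSO only wells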
#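 Material: CHO cell line with stable XBP1 luciferase reporter; schedule: 16-18 h cell attachment at 37 °C, then 6 h compound exposure; signal: glow luminescence from Steady-Glo reagent; medium: serum-containing F12 medium, 10% FBS; benchmarks: tunicamycin 10 µg/mL and vehicle-only wells; read-out: percent activation relative to tunicamycin reference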
# Lipid droplet = hepatic lipid droplet formation modulation; AML12 mouse hepatocytes, oleate lipid droplets, BODIPY imaging; inhibition, % at 6.5 µM; actives 0.4% (n = 240,000); AID 1656;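 active means lipid droplet intensity inhibited by at least 50%, with more than 500 cells counted; inconclusive means wells with under 300 cells, treated as cytotoxic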
#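 material = mouse AML12 hepatocyte cell line, fixed after treatment | also added = 100 µM oleic acid challenge | doses = compound at 6.5 µM only | schedule = overnight exposure | technique = Image-based BODIPY and DAPI two-channel analysis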
# CHOP UPR activ = activators of apoptotic arm of unfolded protein response (CHOP). actives 0.34% (n = 330,000). activation, % at 10 µM. CHO-CHOP luciferase reporter, UPR activation, luminescence; percent of tunicamycin response over DMSO baseline;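 active means at 10 µM dose, activation of 40% or more, normalized to positive control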;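 further: 100% = tunicamycin at 10 µg/mL and 0% = DMSO alone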
#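 Test system: CHO CHOP reporter cells. Input: 500 CHO-CHOP cells per well. Medium: F12 with 10% FBS. Technique: luciferase luminescence. Measure: percent activation relative to tunicamycin control. Dosing: 10 µM compound, 0.5% DMSO. Timing: 16-18 h cell attachment, then 6 h compound exposure, 37 °C.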
# TMEM16A inh = mouse TMEM16A channel inhibition, primary screen; normalized B-score (activity score, 25-100; higher = stronger inhibition) at 10 µM; actives 1.2% (n = 310,000); HEK293 TMEM16A/YFP iodide influx fluorescence, ionomycin; Q8BHY3;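 active means ratio plate-corrected score three or more library SD toward inhibition, starting fluorescence score within five deviations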;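 further: score derived from kinetic fluorescence span divided by baseline fluorescence per well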
# * hit, by the source's call; i = inactive; ? = inconclusive; . = no result shown. Shown are actives, neighbours in structure and some others; about 4.2% of the full set was active somewhere.
SMILES,ANO1 activ,CHOP inh,XBP1 UPR activ,Lipid droplet,CHOP UPR activ,TMEM16A inh
Cc1c(Cl)ccc2c(C(=O)NC(C)c3ccncc3)cc(-c3ccncc3)nc12 (stereo not given),.,79*,4,.,2,i
Cc1cc(Br)ccc1NC(=O)C1CCN(S(=O)(=O)c2cnc[nH]2)CC1,i,.,-1,-6,1,i
O=c1cc(CCl)nc(Cc2c(Cl)cccc2Cl)[nH]1,i,.,0,.,-1,i
CC(OC(=O)COc1ccccc1[N+](=O)[O-])C(=O)Nc1ccc(N2CCOCC2)cc1 (stereo not given),i,-17,-5,21,2,i
CCC(C)c1ccc(O)c(NC(=S)NC(=O)c2cccnc2)c1 (stereo not given),i,-2,3,-14,1,i
O=C(COc1ccc(F)c(Cl)c1)Nc1ccc(N2CCOCC2)cc1,i,.,-2,.,1,.
O=C(NC(=S)NC1C2CC3CC(C2)CC1C3)c1ccccc1 (stereo not given),-4.7*,.,-1,1,2,i
COC(=O)Cn1c(=NC(=O)c2nc3ccccc3s2)sc2cc(S(C)(=O)=O)ccc21,.,-83,42*,1,2,i
CC1CCC(C(C)C)C(OC(=O)Cn2c(-c3ccccc3)[n+](C)c3ccccc32)C1 (stereo not given),i,54,19,-7,17,100*
Cc1cc(N/N=C/c2cccc(Cl)c2)nc(NCc2ccccc2)n1,i,50,-3,-23,1,i
Cc1cccc(N2CCN(C(=O)C(Cc3ccccc3)n3cccc3)CC2)c1C (stereo not given),i,38,-2,-25,-1,i
O=[N+]([O-])c1cc(S(=O)(=O)Nc2ccccc2)ccc1NCc1ccccc1,i,92*,-1,-17,3,i
CC1(c2ccc(OC(F)F)cc2)NC(=O)N(CC(=O)Nc2cccc(S(N)(=O)=O)c2)C1=O (stereo not given),i,9,-3,0,-1,i
CCn1cc(C(=O)NCCc2ccc(Cl)cc2)c(=O)c2cc(S(=O)(=O)N(C)C)ccc21,.,.,-2,0,1,.
Cc1ccc(/C=N/Nc2cccc(C(=O)O)c2)s1,i,80*,-10,23,-7,i
CN1C(=O)CSc2ccc(NC(=O)N3CCOCC3)cc21,i,16,-2,-5,0,i
Cc1sc(NC(=O)CSC2=NCCS2)nc1-c1ccccc1,i,73*,2,-9,1,i
CCCCCCCCCC(=O)N/N=C/c1ccc(C)s1,i,95*,-1,-1,-2,i
Cc1ccc(S(=O)(=O)NCc2c(-c3ccccc3)c3cc(Cl)ccc3[nH]c2=O)cc1,i,103*,3,1,2,i
COc1cccc(CC(=O)OC(C)C(=O)Nc2ccc(N3CCOCC3)cc2)c1 (stereo not given),i,.,-3,.,4,i
CCC(=O)Nc1sc2c(c1C#N)CCC2,i,-3,0,-16,-1,i
O=C(CC1Sc2ccccc2NC1=O)c1ccc(Br)cc1 (stereo not given),i,72*,2,2,6,i
CCOC(=O)c1c(C)[nH]c(C)c1S(=O)(=O)N(C)CC(=O)N1CCN(c2ccc(OC)cc2)CC1,i,.,-3,-7,1,i
CCOC(=O)c1c(NC(=O)CN2CCCCC2)sc2c1CCCC2O (stereo not given),i,86*,-1,.,0,i
Cc1nc(C)n(C(C)CNS(=O)(=O)c2ccc(Cl)cc2)n1 (stereo not given),i,.,-2,10,0,i
SMILES,ANO1 activ,CHOP inh,XBP1 UPR activ,Lipid droplet,CHOP UPR activ,TMEM16A inh
Cc1ccc(N2CCN(C(=O)CNS(=O)(=O)c3ccc(Br)s3)CC2C)cc1 (stereo not given),i,72*,-4,.,-1,100*
Cc1cc(C)nc(NS(=O)(=O)c2ccc(N/C=C/C(=O)c3ccc(Cl)cc3)cc2)n1,i,92*,2,6,3,i
C(=N\Nc1nc2ccccc2s1)/c1ccccn1,i,101*,-9,-42,-10,i
CC(Oc1ccc(Cl)cc1Cl)C(=O)Nc1ccc(S(=O)(=O)Nc2cnc3ccccc3n2)cc1 (stereo not given),.,22,0,1,-2,100*
Nc1nc(Nc2ccccc2)n[nH]1,i,13,-4,8,1,i
CN1CCN(C(=O)CCc2nc3ccccc3n2-c2ccccc2)CC1,i,-4,0,-2,1,i
Cc1ccc(/C=C2\CC(C)CC3=C2NC(=S)NC3c2ccc(C)cc2)cc1 (stereo not given),i,53,-2,0,0,i
Cc1cc(C(=O)COC(=O)CNC(=O)c2ccccc2)c(C)n1CC1CCCO1 (stereo not given),i,90*,-6,-2,-7,i
CC(C)Nc1nc(Oc2ccc(Cl)cc2)cc(C(F)(F)F)n1,i,74*,0,.,-2,i
COc1ccc(NC(=O)CN2CCN(c3ccc(F)cc3)CC2)cc1Cl,-11*,9,-3,.,1,i
Cc1ccc(SCC2(O)CCN(S(=O)(=O)c3ccc(Cl)cc3)CC2)cc1,i,81*,0,-17,-1,i
COC(=O)c1oc(-c2ccc(Cl)cc2)nc1C,i,-11,4,-1,3,i
Cc1ccc2nc(-c3ccc4c(c3)OCCO4)cn2c1,i,94*,-8,8,-10,i
Nc1nc2ncc(C(=O)c3cc(Cl)cc(Cl)c3O)cc2s1,i,9,1,-39,0,i
CCOC(=O)c1cccc(C2=CC(=O)CC(C)(C)C2)c1,i,.,4,.,2,.
C=CCNC(=S)NNc1nc(Nc2ccccc2)nc(N2CCCCC2)n1,i,74*,-1,9,5,i
CCN(CC)CCNC(=O)c1ccc(NC(=O)c2cn(-c3ccccc3)nc2-c2cccs2)cc1,i,67,7,4,5,25*
O=C(Cn1sc2ccccc2c1=O)NC12CC3CC(CC(C3)C1)C2,i,90*,2,-16,31,i
COC(=O)c1cccc(NC(=O)C(C)(C)C)c1,i,6,0,-4,0,i
Cc1ccc(C2CC2C(=O)NNC(=S)Nc2cccc(C)c2)cc1 (stereo not given),i,14,1,-3,0,i
c1ccc2[nH]c(CN3CCOCC3)nc2c1,i,14,2,-1,3,i
CC(C)c1cc(C(=O)Nc2cc(Br)ccc2O)no1,i,78*,3,-4,2,i
CCOC(=O)n1c(=O)n(Cc2ccc(Cl)cc2Cl)c2ccccc21,i,81*,-3,-1,0,i
O=C(COC(=O)c1cc(S(=O)(=O)N2CCCC2)ccc1O)Nc1ccc(S(=O)(=O)N2CCOCC2)cc1,i,7,0,-34,-1,i

# Compound activity from PubChem.
